Blank lines part the entries; values can stand above or below the molecule they belong to.
How the values were obtained:
[1] = biological target: T1, Prostaglandin D2 receptor (Homo sapiens, UniProt Q13258); experiment: Displacement of [3H]-PGD2 from human DP receptor expressed in HEK293 cells in buffer solution with 0.5% bovine serum albumin by scintillation counting; type: cell-based
T1 sequence (Q13258 whole entry): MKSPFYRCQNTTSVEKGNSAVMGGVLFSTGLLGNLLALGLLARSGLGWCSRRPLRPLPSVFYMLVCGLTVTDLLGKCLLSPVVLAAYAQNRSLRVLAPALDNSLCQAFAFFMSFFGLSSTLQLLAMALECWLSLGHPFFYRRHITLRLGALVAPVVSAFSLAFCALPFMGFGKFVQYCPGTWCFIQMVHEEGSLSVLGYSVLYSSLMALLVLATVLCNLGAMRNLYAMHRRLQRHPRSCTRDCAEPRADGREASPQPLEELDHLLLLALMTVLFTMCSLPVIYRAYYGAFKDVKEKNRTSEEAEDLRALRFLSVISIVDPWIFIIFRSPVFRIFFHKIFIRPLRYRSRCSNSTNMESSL
How it was run: (§1)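 Radioligand binding: displacement of ³H-PGD2 from receptor expressed on HEK 293 cells. Run either in buffer with 0.5% bovine serum albumin or in 50% human plasma. IC50 values are the average of at least two experiments.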

[2] = biological target: T2, Prostaglandin D2 receptor 2 (Homo sapiens, UniProt Q9Y5Y4); experiment: Displacement of [3H]-PGD2 from human CRTH2 expressed in HEK293 cells in buffer solution with 0.5% bovine serum albumin by scintillation counting; type: cell-based; how it was run: as §1
T2 sequence (Q9Y5Y4 whole entry): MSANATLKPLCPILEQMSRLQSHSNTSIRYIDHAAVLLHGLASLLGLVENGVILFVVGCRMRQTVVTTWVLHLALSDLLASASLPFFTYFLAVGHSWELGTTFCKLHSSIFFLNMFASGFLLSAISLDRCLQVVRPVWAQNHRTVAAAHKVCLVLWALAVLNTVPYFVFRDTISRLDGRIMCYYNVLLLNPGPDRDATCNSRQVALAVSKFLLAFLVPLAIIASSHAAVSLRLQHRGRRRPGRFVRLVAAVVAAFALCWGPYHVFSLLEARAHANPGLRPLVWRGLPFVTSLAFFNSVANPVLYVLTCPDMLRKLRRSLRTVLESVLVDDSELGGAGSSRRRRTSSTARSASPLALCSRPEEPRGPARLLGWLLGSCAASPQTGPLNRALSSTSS

CYP3A4 = CYP3A4 (Homo sapiens, UniProt P08684); experiment: Time dependent inhibition of human liver microsome CYP3A4 activity assessed as percentage remaining activity by measuring 6-beta-OH-testosterone formation at 15 uM for 15 mins using 200 uM testosterone as a substrate by LC/MS/MS analysis; type: ADME; conditions: liver microsomes, probe testosterone, read-out: Activity
How it was run: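 Pooled human liver microsomes (1.0 mg/mL) in 100 mM potassium phosphate, pH 7.4, preincubated with compound (15 µM) and 1 mM NADPH for 15 min. Then diluted 1:10 into a secondary incubation with 200 µM testosterone (saturating) plus 1 mM NADPH for 20 min. Stopped with acetonitrile containing deuterated internal standard. 6β-OH-testosterone measured by LC/MS/MS; % remaining activity reported. Average of at least two experiments.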

[3] = biological target: T2, Prostaglandin D2 receptor 2; experiment: Displacement of [3H]-PGD2 from human CRTH2 expressed in HEK293 cells in presence of 50% human plasma by scintillation counting; type: cell-based; how it was run: as §1
[4] = biological target: T1, Prostaglandin D2 receptor; experiment: Displacement of [3H]-PGD2 from human DP receptor expressed in HEK293 cells in presence of 50% human plasma by scintillation counting; type: cell-based; how it was run: as §1

Chain of CYP3A4 (P08684 whole entry): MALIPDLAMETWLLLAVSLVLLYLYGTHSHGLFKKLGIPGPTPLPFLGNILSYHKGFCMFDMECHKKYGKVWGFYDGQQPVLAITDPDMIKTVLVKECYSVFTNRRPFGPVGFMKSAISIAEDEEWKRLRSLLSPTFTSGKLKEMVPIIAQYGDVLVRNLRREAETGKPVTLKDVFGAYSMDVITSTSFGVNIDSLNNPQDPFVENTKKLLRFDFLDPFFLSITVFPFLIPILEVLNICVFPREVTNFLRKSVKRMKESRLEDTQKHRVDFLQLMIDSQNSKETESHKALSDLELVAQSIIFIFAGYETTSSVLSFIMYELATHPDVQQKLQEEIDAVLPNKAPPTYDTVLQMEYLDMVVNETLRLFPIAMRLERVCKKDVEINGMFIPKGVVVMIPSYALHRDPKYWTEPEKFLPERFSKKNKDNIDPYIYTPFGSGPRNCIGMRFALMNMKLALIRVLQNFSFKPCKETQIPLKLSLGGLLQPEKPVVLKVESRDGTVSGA

SMILES: COc1cc(CC(=O)O)ccc1Oc1ccc2[nH]c(C(C)(C)C)cc2c1NS(=O)(=O)c1ccc(Cl)cc1Cl
IC50 [1]: 8400 nM
IC50 [2]: 32 nM
activity at 0.25 h, 15 µM (CYP3A4): 81%

SMILES: COc1cc(CC(=O)O)ccc1Oc1ccc2[nH]c(CC(C)C)cc2c1NS(=O)(=O)c1ccc(Cl)cc1Cl
IC50 [1]: 62 nM
IC50 [3]: 48 nM
IC50 [2]: 32 nM
activity at 0.25 h, 15 µM (CYP3A4): 38%
IC50 [4]: 110 nM

SMILES: COc1cc(CC(=O)O)ccc1Oc1ccc2[nH]c(C)c(Cl)c2c1NS(=O)(=O)c1ccc(Cl)cc1Cl
IC50 [1]: 1100 nM
IC50 [2]: 220 nM
activity at 0.25 h, 15 µM (CYP3A4): 87%

SMILES: COc1cc(CC(=O)O)ccc1Oc1ccc2[nH]c(C#N)cc2c1NS(=O)(=O)c1ccc(Cl)cc1Cl
IC50 [1]: 82 nM
IC50 [3]: 130 nM
IC50 [2]: 27 nM
activity at 0.25 h, 15 µM (CYP3A4): 73%
IC50 [4]: 130 nM

SMILES: COc1cc(CC(=O)O)ccc1Oc1ccc2[nH]c(C3CC3)cc2c1NS(=O)(=O)c1ccc(Cl)cc1Cl
IC50 [1]: 74 nM
IC50 [3]: 25 nM
IC50 [2]: 8 nM
activity at 0.25 h, 15 µM (CYP3A4): 41%
IC50 [4]: 350 nM

Molecules with a lower IC50 [1], results first:

IC50 [1]: 45 nM
IC50 [3]: 110 nM
IC50 [2]: 57 nM
activity at 0.25 h, 15 µM (CYP3A4): 79%
IC50 [4]: 130 nM
SMILES: CCCc1cc2c(NS(=O)(=O)c3ccc(Cl)cc3Cl)c(Oc3ccc(CC(=O)O)cc3OC)ccc2[nH]1

IC50 [1]: 17 nM
IC50 [3]: 31 nM
IC50 [2]: 3 nM
activity at 0.25 h, 15 µM (CYP3A4): 103%
IC50 [4]: 1300 nM
SMILES: COc1cc(CC(=O)O)ccc1Oc1ccc2c(c1NS(=O)(=O)c1ccc(Cl)cc1Cl)CC(=O)N2

IC50 [1]: 27 nM
IC50 [3]: 56 nM
IC50 [2]: 22 nM
activity at 0.25 h, 15 µM (CYP3A4): 28%
IC50 [4]: 76 nM
SMILES: COc1cc(CC(=O)O)ccc1Oc1ccc2c(cc(C)n2C)c1NS(=O)(=O)c1ccc(Cl)cc1Cl

Source: ChEMBL document CHEMBL3286301, “Solving time-dependent CYP3A4 inhibition for a series of indole-phenylacetic acid dual antagonists of the PGD(2) receptors CRTH2 and DP” (Bioorg Med Chem Lett, 2014)
